In ChEMBL document CHEMBL1145990, “Synthesis and in vitro antitumor activity of phenanthrolin-7-one derivatives, analogues of the marine pyridoacridine alkaloids ascididemin and meridine: structure-activity relationship” (J Med Chem, 2003):

What was measured:
PC-3 = test: In vitro antitumor effects against human PC-3 cell lines.; format: functional, cell-based
How it was run: (§1)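 Cells grown at 37°C in sealed dishes in MEM with 5% FCS, seeded at 40000 cells/mL and allowed 24 h to plate. Six concentrations from 10 µM to 0.1 nM were tested. Growth was read by MTT reduction to formazan at 570 nm (630 nm reference), in sextuplicate. IC50 is the concentration giving 50% growth inhibition versus control, as the mean of three independent assays.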

J82 = test: In vitro antitumor effects against human J82 cell lines.; format: functional, cell-based; how it was run: as §1
T-24 = test: In vitro antitumor effects against human T24 cell lines.; format: functional, cell-based; how it was run: as §1
A549 = test: In vitro antitumor effects against human A-549 cell lines.; format: functional, cell-based; how it was run: as §1
U-87 MG = test: In vitro antitumor effects against human U87MG cell lines.; format: functional, cell-based, U-87MG ATCC; how it was run: as §1
LoVo = test: In vitro antitumor effects against human LoVo cell lines.; format: functional, cell-based; how it was run: as §1
A-427 = test: In vitro antitumor effects against human A-427 cell lines.; format: functional, cell-based; how it was run: as §1
HCT-15 = test: In vitro antitumor effects against human HCT-15 cell lines.; format: functional, cell-based; how it was run: as §1
MCF7 = test: In vitro antitumor effects against human MCF-7 cell lines.; format: functional, cell-based; how it was run: as §1
Mus musculus = test: Maximum tolerated dose following single i.p. injection to B6D2F1/jico mice.; format: functional
How it was run: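 Healthy non-tumour-bearing B6D2F1 mice given one acute intraperitoneal dose at 5, 10, 20, 40, 80 or 160 mg/kg. Three mice per dose group. Survival and body weight recorded for up to 28 days after injection. MTD taken as the highest dose tolerable acutely.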

SW1088 = test: In vitro antitumor effects against human SW 1088 cell lines.; format: functional, cell-based
T47D = test: In vitro antitumor effects against human T-47D cell lines.; format: functional, cell-based; how it was run: as §1
U373 MG = test: In vitro antitumor effects against human U-373MG cell lines.; format: functional, cell-based, U-373MG ATCC; how it was run: as §1

Compound | IC50 (PC-3) [nM] | IC50 (J82) [µM] | IC50 (T-24) [nM] | IC50 (A549) [nM] | IC50 (U-87 MG) [nM] | IC50 (LoVo) [nM] | IC50 (A-427) [nM] | IC50 (HCT-15) [nM] | IC50 (MCF7) [nM] | MTD (Mus musculus) [mg/kg] | IC50 (SW1088) [µM] | IC50 (T47D) [µM] | IC50 (U373 MG) [nM]
COc1ccc2c(n1)C(=O)c1nccc3ccnc-2c13 | 6000 | 5 | 6000 | 9000 | 6000 | 5000 | 6000 | 6000 | 5000 | 40 | 5 | 6 | 6000
COc1cnc2c3c(nccc13)-c1c(N(C)C)ccnc1C2=O | 6000 | 6 | 5000 | 3000 | 3000 | 3000 | 3000 | 3000 | 4000 | >160 | 6 | 4 | 5000
COc1ccnc2c1C(=O)c1nccc3ccnc-2c13 | 600 | 3 | 700 | 800 | 4000 | 900 | 800 | 800 | 600 | 10 | 0.9 | 0.4 | 800
COc1cc(OC)c2c(n1)C(=O)c1nccc3ccnc-2c13 | 6000 | 5 | 6000 | 6000 | 5000 | 4000 | 5000 | 5000 | 5000 | 40 | 5 | 5 | 6000
O=C1c2nccc(O)c2-c2nccc3ccnc1c23 | > 10000 | 6 | 8000 | 6000 | 8000 | 5000 | 6000 | 6000 | 5000 | 10 | 6 | 6 | 6000
CN(C)c1cc(Cl)nc2c1-c1nccc3ccnc(c13)C2=O | > 10000 | 5 | 6000 | > 10000 | 6000 | 5000 | 6000 | 5000 | 6000 | 40 | 5 | 4 | 6000
COc1cnc2c3c(nccc13)-c1ncccc1C2=O | 500 | 4 | 500 | 500 | 300 | 5000 | 500 | 700 | 400 | >160 | 0.3 | 7 | 600
O=C1c2ncccc2-c2nccc3ccnc1c23 | 900 | 5 | 800 | 3000 | 6000 | 2000 | 700 | 600 | 600 | 10 | 5 | 0.8 | 4000
COc1ccnc2c1-c1nccc3ccnc(c13)C2=O | 900 | 2 | 300 | 300 | 100 | 300 | 70 | 100 | 200 | 5 | 2 | 3 | 100
COc1ccc2c(n1)C(=O)c1ncc(OC)c3ccnc-2c13 | 1000 | 8 | 600 | 800 | 700 | 600 | 500 | 600 | 500 | >160 | 0.5 | 1 | 800
COc1ccnc2c1C(=O)c1ncc(OC)c3ccnc-2c13 | 800 | 5 | 2000 | 5000 | 800 | 800 | 800 | 3000 | 2000 | 80 | 3 | 5 | 2000
O=C1c2cccnc2-c2nccc3ccnc1c23 | 5000 | 5 | 300 | 800 | 500 | 2000 | 7000 | 900 | 200 | 10 | 4 | 0.7 | 800
COc1ccnc2c1-c1nccc3c(OC)cnc(c13)C2=O | 40 | 0.2 | 9 | 5 | 8 | 8 | 6 | 40 | 30 | 20 | 0.008 | 0.06 | 7
CN(C)c1ccnc2c1-c1nccc3ccnc(c13)C2=O | 4000 | 4 | 1000 | 1000 | 2000 | 2000 | 900 | 2000 | 900 | 10 | 5 | 4 | 1000
O=C1c2c(Cl)ccnc2-c2nccc3ccnc1c23 | 5000 | 4 | 3000 | 800 | 800 | 1000 | 700 | 1000 | 600 | 20 | 4 | 1 | 4000
COc1ccc2c(n1)-c1nccc3ccnc(c13)C2=O | 6000 | 5 | 5000 | 9000 | 6000 | > 10000 | 6000 | 6000 | 5000 | >160 | 5 | 6 | 5000
COc1cnc2c3c(nccc13)-c1cccnc1C2=O | 80 | 0.8 | 60 | 50 | 50 | 700 | 70 | 90 | 60 | >160 | 0.08 | 6 | 70
